Reference: ChEMBL document CHEMBL1157829, “2-imino-thiazolidin-4-one derivatives as potent, orally active S1P1 receptor agonists” (J Med Chem, 2010)
Activity calls are given as the source filed them. The rule behind the calls is not given here.

Experiments:
[1] = Intrinsic clearance in rat hepatocytes at 1 uM by LC-MS/MS analysis measured per million cells; format: ADME, cell-based, Liver, Hepatocyte
[2] = Intrinsic clearance in human liver microsomes at 1 uM by LC-MS/MS analysis measured per mg of protein; format: ADME, Microsome
Rattus norvegicus [3] = assay: Immunomodulatory activity in normotensive Wistar rat assessed as change in circulating lymphocytes count at 10 mg/kg, po after 6 hrs relative to control; format: functional
Method in brief: (§1)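 Normotensive male Wistar rats were housed on a 12 h light/dark cycle with free chow and water. Compound was dissolved in DMSO and added to 7.5% aqueous gelatin (final 5% DMSO), then given by gavage at 10 mg/kg (n = 6). Vehicle was 95% gelatin (7.5%)/5% DMSO (n = 30). Blood was taken before dosing and at 3, 6 and 24 h and counted by hematology analyzer. Counts are % change from t = 0 h ± SEM.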

[4] = Cmax in Wistar rat at 10 mg/kg, po and 1 mg/kg, iv; format: ADME, organism-based; details: in vivo
Method in brief: (§2)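 Male Wistar rats (n = 3) were dosed at 10 mg/kg orally and 1 mg/kg intravenously. Plasma pharmacokinetic parameters were derived from these runs.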

[5] = target: T1, Sphingosine 1-phosphate receptor 3 (Homo sapiens, UniProt Q99500); assay: Agonist activity at human recombinant S1P3 receptor expressed in CHO cells by GTPgammaS binding assay; format: functional, cell-based
T1 sequence (Q99500 whole entry): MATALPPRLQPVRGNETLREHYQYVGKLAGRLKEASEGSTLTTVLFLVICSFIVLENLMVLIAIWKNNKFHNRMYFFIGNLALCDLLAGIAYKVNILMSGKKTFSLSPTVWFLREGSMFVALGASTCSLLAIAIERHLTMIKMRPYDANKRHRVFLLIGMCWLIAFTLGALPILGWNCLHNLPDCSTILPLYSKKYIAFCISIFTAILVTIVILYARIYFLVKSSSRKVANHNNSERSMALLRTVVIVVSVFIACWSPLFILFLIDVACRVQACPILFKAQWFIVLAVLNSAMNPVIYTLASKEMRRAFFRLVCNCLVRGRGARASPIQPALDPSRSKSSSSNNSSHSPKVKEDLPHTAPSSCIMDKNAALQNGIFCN
Method in brief: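 Membranes from CHO cells expressing recombinant human receptor. Buffer 20 mM Hepes pH 7.4, 100 mM NaCl, 5 mM MgCl2, 0.1% fatty-acid-free BSA, 2.5% DMSO, GDP (1 uM for S1P1, 3 uM for S1P3), 50 pM 35S-GTPγS. Compound preincubated with membranes 30 min at room temperature, then 1 h with 35S-GTPγS. Reaction filtered and bound label counted. Specific binding is the 10 uM S1P signal minus the no-agonist signal. EC50 is the concentration giving 50% of specific binding; three independent assays.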

[6] = Half life in Wistar rat at 10 mg/kg, po and 1 mg/kg, iv; format: ADME, organism-based; details: in vivo; method in brief: as §2
[7] = Volume of distribution at steady state in Wistar rat at 10 mg/kg, po and 1 mg/kg, iv; format: ADME, organism-based; details: in vivo, read-out: Vdss; method in brief: as §2
Rattus norvegicus [8] = assay: Immunomodulatory activity in normotensive Wistar rat assessed as change in circulating lymphocytes count at 10 mg/kg, po after 3 hrs relative to control; format: functional; method in brief: as §1
[9] = Bioavailability in Wistar rat at 10 mg/kg, po and 1 mg/kg, iv; format: ADME, organism-based; details: in vivo; method in brief: as §2
[10] = Intrinsic clearance in Wistar rat liver microsomes at 1 uM by LC-MS/MS analysis measured per mg of protein; format: ADME, Microsome
[11] = Clearance in Wistar rat at 10 mg/kg, po and 1 mg/kg, iv; format: ADME, organism-based; details: in vivo; method in brief: as §2
[12] = target: T2, Sphingosine 1-phosphate receptor 1 (Homo sapiens, UniProt P21453); assay: Agonist activity at human recombinant S1P1 receptor expressed in CHO cells by GTPgammaS binding assay; format: functional, cell-based
T2 sequence (P21453 whole entry): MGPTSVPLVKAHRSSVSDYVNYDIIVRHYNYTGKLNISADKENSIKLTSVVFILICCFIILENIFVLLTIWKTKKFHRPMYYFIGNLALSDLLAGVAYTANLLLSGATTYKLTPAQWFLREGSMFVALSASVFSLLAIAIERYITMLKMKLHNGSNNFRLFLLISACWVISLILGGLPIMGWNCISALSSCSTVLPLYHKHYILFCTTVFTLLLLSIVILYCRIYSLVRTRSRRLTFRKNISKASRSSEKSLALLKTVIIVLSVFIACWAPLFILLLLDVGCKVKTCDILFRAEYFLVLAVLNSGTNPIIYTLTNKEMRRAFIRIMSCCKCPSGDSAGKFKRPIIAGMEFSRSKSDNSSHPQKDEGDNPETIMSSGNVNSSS

Rattus norvegicus [13] = assay: Immunomodulatory activity in normotensive Wistar rat assessed as change in circulating lymphocytes count at 10 mg/kg, po after 24 hrs relative to control; format: functional; method in brief: as §1
[14] = target: T3, Sphingosine 1-phosphate receptor 4 (Homo sapiens, UniProt O95977); assay: Agonist activity at human recombinant S1P4 receptor expressed in CHO cells by GTPgammaS binding assay; format: functional, cell-based
T3 sequence (O95977 whole entry): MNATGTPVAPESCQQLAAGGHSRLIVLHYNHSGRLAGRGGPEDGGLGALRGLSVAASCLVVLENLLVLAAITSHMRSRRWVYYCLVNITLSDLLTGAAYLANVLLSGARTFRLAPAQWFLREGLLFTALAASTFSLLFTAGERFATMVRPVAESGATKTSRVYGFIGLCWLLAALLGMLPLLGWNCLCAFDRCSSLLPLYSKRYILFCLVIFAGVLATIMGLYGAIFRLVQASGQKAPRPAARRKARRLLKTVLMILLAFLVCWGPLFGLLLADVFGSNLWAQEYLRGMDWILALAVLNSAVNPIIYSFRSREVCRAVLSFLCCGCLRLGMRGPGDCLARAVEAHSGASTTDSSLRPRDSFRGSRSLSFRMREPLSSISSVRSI

[15] = target: T3, Sphingosine 1-phosphate receptor 4; assay: Displacement of [33P]S1P from human recombinant S1P4 receptor expressed in CHO cells by scintillation counting; format: cell-based
[16] = Clearance in Wistar rat at 3 mg/kg, po and 0.3 mg/kg, iv; format: ADME, organism-based; details: in vivo
Method in brief: (§3)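 Male Wistar rats (n = 3) were dosed at 3 mg/kg orally and 0.3 mg/kg intravenously. Plasma pharmacokinetic parameters were derived from these runs.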

[17] = Volume of distribution at steady state in Wistar rat at 3 mg/kg, po and 0.3 mg/kg, iv; format: ADME, organism-based; details: in vivo, read-out: Vdss; method in brief: as §3
[18] = Volume of distribution at steady state in Beagle dog at 3 mg/kg, po and 0.3 mg/kg, iv; format: ADME, organism-based, Canis lupus familiaris; details: in vivo, read-out: Vdss
Method in brief: (§4)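 Fed male beagle dogs (n = 3) were dosed at 3 mg/kg orally and 0.3 mg/kg intravenously. Plasma exposure was measured to derive bioavailability, Cmax, half-life, clearance and Vss.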

[19] = target: T4, Sphingosine 1-phosphate receptor 2 (Homo sapiens, UniProt O95136); assay: Agonist activity at human recombinant S1P2 receptor expressed in HEK cells by GTPgammaS binding assay; format: functional, HEK293
T4 sequence (O95136 whole entry): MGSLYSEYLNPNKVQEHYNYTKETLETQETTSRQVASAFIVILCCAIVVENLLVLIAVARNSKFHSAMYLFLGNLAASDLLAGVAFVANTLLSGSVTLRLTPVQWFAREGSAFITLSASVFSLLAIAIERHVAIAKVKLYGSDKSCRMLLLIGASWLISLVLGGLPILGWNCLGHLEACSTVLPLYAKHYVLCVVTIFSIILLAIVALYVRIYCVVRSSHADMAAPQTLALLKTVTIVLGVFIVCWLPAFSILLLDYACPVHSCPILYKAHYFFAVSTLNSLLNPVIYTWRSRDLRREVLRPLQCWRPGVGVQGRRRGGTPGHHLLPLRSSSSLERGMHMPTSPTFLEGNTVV

[20] = Intrinsic clearance in Beagle dog hepatocytes at 1 uM by LC-MS/MS analysis measured per million cells; format: ADME, cell-based, Canis lupus familiaris, Liver, Hepatocyte
[21] = target: T1, Sphingosine 1-phosphate receptor 3; assay: Agonist activity at human recombinant S1P3 receptor expressed in HEK cells by GTPgammaS binding assay; format: functional, HEK293
Method in brief: (§5)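 Membranes from cells expressing recombinant receptor. Buffer: 20 mM Hepes pH 7.4, 100 mM NaCl, 5 mM MgCl2, 0.1% fatty-acid-free BSA, 2.5% DMSO. GDP 1 µM for S1P1, 3 µM for S1P3. Compound preincubated with membranes 30 min at RT, then 50 pM 35S-GTPγS added for 1 h at RT. Bound label collected by filtration and counted. […] Values are geometric means of independent experiments.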

Canis familiaris = assay: Immunomodulatory activity in Beagle dog assessed as decrease in circulating lymphocytes count at 5 mg/kg, po after 24 hrs; format: functional, organism-based; set-up: dose 5 mg/kg; details: Canis lupus familiaris
[22] = target: T5, Sphingosine 1-phosphate receptor 5 (Homo sapiens, UniProt Q9H228); assay: Agonist activity at human recombinant S1P5 receptor expressed in CHO cells at 10 uM by GTPgammaS binding assay relative to S1P; format: functional, cell-based
T5 sequence (Q9H228 whole entry): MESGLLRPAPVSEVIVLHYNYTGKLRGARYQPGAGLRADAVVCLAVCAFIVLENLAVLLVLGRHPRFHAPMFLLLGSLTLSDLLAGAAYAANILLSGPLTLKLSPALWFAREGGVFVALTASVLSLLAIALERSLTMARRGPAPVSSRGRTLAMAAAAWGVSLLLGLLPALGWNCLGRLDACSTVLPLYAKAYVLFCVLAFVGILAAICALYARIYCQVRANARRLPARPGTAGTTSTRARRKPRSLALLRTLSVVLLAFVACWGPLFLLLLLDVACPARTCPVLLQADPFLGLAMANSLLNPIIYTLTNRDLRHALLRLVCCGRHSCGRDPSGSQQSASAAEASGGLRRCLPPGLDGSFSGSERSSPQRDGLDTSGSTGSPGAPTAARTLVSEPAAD
Method in brief: (§6)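 In the same CHO-membrane 35S-GTPγS binding assay with human receptor, maximal activity at 10 uM compound was expressed as a percentage of the effect induced by S1P.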

[23] = Intrinsic clearance in Beagle dog liver microsomes at 1 uM by LC-MS/MS analysis measured per mg of protein; format: ADME, Canis lupus familiaris, Microsome
[24] = Bioavailability in Beagle dog at 3 mg/kg, po and 0.3 mg/kg, iv; format: ADME, organism-based, Canis lupus familiaris; details: in vivo; method in brief: as §4
[25] = Half life in human administered as single ascending dose; format: ADME, organism-based; details: in vivo
[26] = target: T5, Sphingosine 1-phosphate receptor 5; assay: Agonist activity at human recombinant S1P5 receptor expressed in CHO cells by GTPgammaS binding assay; format: functional, cell-based
[27] = Cmax in Beagle dog at 3 mg/kg, po and 0.3 mg/kg, iv; format: ADME, organism-based, Canis lupus familiaris; details: in vivo; method in brief: as §4
[28] = target: T5, Sphingosine 1-phosphate receptor 5; assay: Displacement of [33P]S1P from human recombinant S1P5 receptor expressed in CHO cells by scintillation counting; format: cell-based
[29] = Cmax in Wistar rat at 3 mg/kg, po and 0.3 mg/kg, iv; format: ADME, organism-based; details: in vivo; method in brief: as §3
[30] = Half life in Wistar rat at 3 mg/kg, po and 0.3 mg/kg, iv; format: ADME, organism-based; details: in vivo; method in brief: as §3
[31] = target: T1, Sphingosine 1-phosphate receptor 3; assay: Displacement of [33P]S1P from human recombinant S1P3 receptor expressed in HEK cells by scintillation counting; format: cell-based, HEK293; details: read-out: IC50
Method in brief: (§7)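 33P-S1P binding to membranes of recombinant receptor-expressing cells. IC50 reported as the geometric mean of independent experiments, with the geometric standard deviation.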

[32] = target: T2, Sphingosine 1-phosphate receptor 1; assay: Agonist activity at human recombinant S1P1 receptor expressed in HEK cells by GTPgammaS binding assay; format: functional, cell-based, HEK293; method in brief: as §5
[33] = Clearance in Beagle dog at 3 mg/kg, po and 0.3 mg/kg, iv; format: ADME, organism-based, Canis lupus familiaris; details: in vivo; method in brief: as §4
[34] = target: T2, Sphingosine 1-phosphate receptor 1; assay: Displacement of [33P]S1P from human recombinant S1P1 receptor expressed in HEK cells by scintillation counting; format: cell-based, HEK293; details: read-out: IC50; method in brief: as §7
[35] = target: T4, Sphingosine 1-phosphate receptor 2; assay: Displacement of [33P]S1P from human recombinant S1P2 receptor expressed in HEK cells by scintillation counting; format: cell-based, HEK293
[36] = target: T6, Sphingosine 1-phosphate receptor 4 (Homo sapiens) (UniProt O95977); assay: Agonist activity at human recombinant S1P4 receptor expressed in CHO cells at 10 uM by GTPgammaS binding assay relative to S1P; format: functional, cell-based; method in brief: as §6
T6 sequence (whole entry): T3 sequence (O95977 whole entry)

[37] = Half life in Beagle dog at 3 mg/kg, po and 0.3 mg/kg, iv; format: ADME, organism-based, Canis lupus familiaris; details: in vivo; method in brief: as §4
[38] = Bioavailability in Wistar rat at 3 mg/kg, po and 0.3 mg/kg, iv; format: ADME, organism-based; details: in vivo; method in brief: as §3

Molecule CCC/N=C1\S/C(=C\c2ccc(OCC(O)CO)c(Cl)c2)C(=O)N1c1ccccc1C (racemic) has a hepatocyte CLint at 1 µM [1] of 9.1 µL/min/1e6 cells, a microsomal CLint at 1 µM [2] of 4 µL/min/mg and an Activity (Rattus norvegicus [3]) of -71%. The Cmax [4] was 311 ng/mL, the EC50 [5] was 0.174 µM and the half-life [6] was 1.6 h. The Vd [7] was 5.6 L/kg, the Activity (Rattus norvegicus [8]) was -67% and the bioavailability [9] was 90%. It also gave a microsomal CLint at 1 µM [10] of 27 µL/min/mg, a clearance [11] of 41 mL/min/kg and an EC50 [12] of 0.012 µM. It also gave an Activity (Rattus norvegicus [13]) of 19%.

Work on CCC/N=C1\S/C(=C\c2ccc(OC[C@@H](O)CO)c(Cl)c2)C(=O)N1c1ccccc1C yielded a hepatocyte CLint at 1 µM [1] of 3.7 µL/min/1e6 cells, a microsomal CLint at 1 µM [2] of 4 µL/min/mg and an EC50 [14] of 1.11 µM. For the same molecule, the IC50 [15] was 1.96 µM, the Activity (Rattus norvegicus [3]) was -63% and the clearance [16] was 25 mL/min/kg. It also gave a Vd [17] of 3.3 L/kg, a Vd [18] of 0.9 L/kg and an EC50 [5] of 0.123 µM. The EC50 [19] was over 10 µM, the hepatocyte CLint at 1 µM [20] was 1 µL/min/1e6 cells and the EC50 [21] was 0.105 µM. For the same molecule, the Activity (Rattus norvegicus [8]) was -65%, the Activity (Canis familiaris) was “Active” and the Activity [22] was 42%. For the same molecule, the microsomal CLint at 1 µM [23] was 7 µL/min/mg, the bioavailability [24] was 69% and the half-life [25] was 22 h. For the same molecule, the EC50 [26] was 0.0591 µM, the microsomal CLint at 1 µM [10] was 56 µL/min/mg and the Cmax [27] was 1360 ng/mL. It also gave an IC50 [28] of 0.142 µM, a Cmax [29] of 409 ng/mL and a half-life [30] of 1.3 h. For the same molecule, the IC50 [31] was 2.07 µM, the EC50 [12] was 0.0091 µM and the EC50 [32] was 0.0057 µM. The clearance [33] was 1.3 mL/min/kg, the IC50 [34] was 0.006 µM and the Activity (Rattus norvegicus [13]) was -18%. It also gave an IC50 [35] of over 10 µM, an Activity [36] of 18% and a half-life [37] of 10 h. The bioavailability [38] was 35%.
